ChEMBL document CHEMBL4000187, “Design and synthesis of emodin derivatives as novel inhibitors of ATP-citrate lyase” (Eur J Med Chem, 2017)
Calls of active or inactive are those of the source. The rule behind the calls is not given here.

Key:
[1] = system: A549; experiment: Antiproliferative activity against human A549 cells at 5 uM after 24 hrs by WST1 assay relative to control; assay type: functional; conditions: A549, 24 h
Summary of the method: (§1)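 A549 cells seeded at 5 × 10⁴/well in Ham's F-12 with 10% FBS, with or without compound, cultured 24 h at 37 °C in 5% CO₂. Single-concentration screen at 5 µM; dose-escalation at 1, 5, 10 µM. WST-1 reagent added, 1 h incubation, absorbance at 450 nm. ACL shRNA/siRNA knockdown served as positive control.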

[2] = target: T1, ATP-citrate synthase (Homo sapiens, UniProt P53396); experiment: Inhibition of ATP citrate lyase (unknown origin) using sodium citrate as substrate after 60 mins by ADP-Glo luminescence assay
T1 sequence (P53396 whole entry): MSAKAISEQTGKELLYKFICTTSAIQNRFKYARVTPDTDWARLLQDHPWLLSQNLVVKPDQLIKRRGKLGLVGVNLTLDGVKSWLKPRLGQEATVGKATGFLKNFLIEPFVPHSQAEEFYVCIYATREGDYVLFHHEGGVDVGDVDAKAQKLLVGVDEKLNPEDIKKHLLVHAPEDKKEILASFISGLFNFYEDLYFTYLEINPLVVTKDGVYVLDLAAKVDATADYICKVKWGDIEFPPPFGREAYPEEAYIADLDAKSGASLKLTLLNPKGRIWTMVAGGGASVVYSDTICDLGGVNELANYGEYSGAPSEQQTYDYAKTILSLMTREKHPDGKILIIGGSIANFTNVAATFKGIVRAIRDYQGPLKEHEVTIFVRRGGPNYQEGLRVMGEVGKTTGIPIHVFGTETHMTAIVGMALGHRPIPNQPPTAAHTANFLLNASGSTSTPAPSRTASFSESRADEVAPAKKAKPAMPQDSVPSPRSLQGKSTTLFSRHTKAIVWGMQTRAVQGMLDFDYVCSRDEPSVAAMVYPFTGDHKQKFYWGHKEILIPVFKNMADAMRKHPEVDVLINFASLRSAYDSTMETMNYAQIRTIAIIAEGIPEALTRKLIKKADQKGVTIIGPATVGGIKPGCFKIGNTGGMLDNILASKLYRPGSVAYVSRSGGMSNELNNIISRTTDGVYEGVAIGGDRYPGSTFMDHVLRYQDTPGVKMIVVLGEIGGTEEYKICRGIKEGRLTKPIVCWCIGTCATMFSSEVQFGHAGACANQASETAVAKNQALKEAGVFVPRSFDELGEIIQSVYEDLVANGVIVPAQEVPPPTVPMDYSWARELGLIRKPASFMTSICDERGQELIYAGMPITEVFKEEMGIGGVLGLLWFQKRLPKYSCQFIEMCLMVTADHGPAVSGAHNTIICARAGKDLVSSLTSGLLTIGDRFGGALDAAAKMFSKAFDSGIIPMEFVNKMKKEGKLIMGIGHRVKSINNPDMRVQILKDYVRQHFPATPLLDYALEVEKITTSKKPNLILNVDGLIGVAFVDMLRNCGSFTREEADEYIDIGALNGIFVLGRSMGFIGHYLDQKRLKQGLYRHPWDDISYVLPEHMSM
Summary of the method: (§2)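 ADP-Glo reagent then added for 45 min at room temperature, and ADP formed was read by luminescence. Dose-response run in duplicate over 0.03–30 µM in 3.3-fold serial dilutions.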

[3] = target: T2, ATP-citrate synthase (Homo sapiens) (UniProt P53396); experiment: Inhibition of ATP citrate lyase (unknown origin) at 10 uM using sodium citrate as substrate after 60 mins by ADP-Glo luminescence assay relative to control; summary of the method: as §2
T2 sequence (whole entry): T1 sequence (P53396 whole entry)

[4] = system: HMLE; experiment: Inhibition of cancer stemness in snail expressing HMLE cells under 3D culture condition assessed as reduction in spheroid size at 25 uM by Hoechst 33342/Sytox green staining-based confocal microscopic method; assay type: functional, cell-based; conditions: Homo sapiens
Summary of the method: (§3)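 Cells seeded at 2000 per well onto 1.5% agarose-coated wells and grown 2 days at 37 °C, 5% CO₂ to form spheroids before treatment. Staining used Hoechst 33342 for all nuclei plus Sytox Green for dead cells, each at 1:10,000 final. Confocal imaging measured spheroid inner area and Sytox Green integrated density (IntDen), with IntDen/Area as the index.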

[5] = system: A549; experiment: Inhibition of cancer stemness in human A549 cells under 3D culture condition assessed as induction of apoptosis in spheroid at 25 uM by Hoechst 33342/Sytox green staining-based confocal microscopic method; assay type: functional, cell-based; summary of the method: as §3
[6] = system: A549; experiment: Inhibition of cancer stemness in human A549 cells under 3D culture condition assessed as reduction in spheroid size at 25 uM by Hoechst 33342/Sytox green staining-based confocal microscopic method; assay type: functional, cell-based; summary of the method: as §3
[7] = system: HMLE; experiment: Inhibition of cancer stemness in snail expressing HMLE cells under 3D culture condition assessed as induction of apoptosis in spheroid at 25 uM by Hoechst 33342/Sytox green staining-based confocal microscopic method; assay type: functional, cell-based; conditions: Homo sapiens; summary of the method: as §3
[8] = system: HMLE; experiment: Inhibition of cancer stemness in snail expressing HMLE cells under 3D culture condition assessed as induction of apoptosis in spheroid by Hoechst 33342/Sytox green staining-based confocal microscopic method; assay type: functional, cell-based; conditions: Homo sapiens; summary of the method: as §3
[9] = system: A549; experiment: Inhibition of cancer stemness in human A549 cells under 3D culture condition assessed as reduction in spheroid size by Hoechst 33342/Sytox green staining-based confocal microscopic method; assay type: functional, cell-based; summary of the method: as §3
[10] = system: HMLE; experiment: Inhibition of cancer stemness in snail expressing HMLE cells under 3D culture condition assessed as reduction in spheroid size by Hoechst 33342/Sytox green staining-based confocal microscopic method; assay type: functional, cell-based; conditions: Homo sapiens; summary of the method: as §3
[11] = system: A549; experiment: Inhibition of cancer stemness in human A549 cells under 3D culture condition assessed as induction of apoptosis in spheroid by Hoechst 33342/Sytox green staining-based confocal microscopic method; assay type: functional, cell-based; summary of the method: as §3
[12] = target: T2, ATP-citrate synthase (Homo sapiens); experiment: Inhibition of ATP citrate lyase (unknown origin) at 3.3 uM using sodium citrate as substrate after 60 mins by ADP-Glo luminescence assay relative to control; summary of the method: as §2
[13] = system: A549; experiment: Antiproliferative activity against human A549 cells after 24 hrs by WST1 assay; assay type: functional, cell-based; summary of the method: as §1
[14] = system: A549; experiment: Antiproliferative activity against human A549 cells at 10 uM after 24 hrs by WST1 assay relative to control; assay type: functional; conditions: A549, 24 h; summary of the method: as §1

SMILES | IC50 [2] [µM] | inhibition [3] [%] | further results
Cc1cc(O)c2c(c1)C(=O)c1c(Cl)c(O)cc(O)c1C2=O | 9.6 | – | inhibition at 5 µM [1]: 40 to 80%
Cc1cc(O)c2c(c1)C(=O)c1cc(O)c(-c3ccccc3)c(O)c1C2=O | – | 8 | –
Cc1cc(O)c2c(c1)C(=O)c1cc3c(c(O)c1C2=O)CN(c1ccc2ocnc2c1)CO3 | 29.7 | – | –
Cc1cc(O)c2c(c1)C(=O)c1cc(O)c(CN(C)c3ccccc3)c(O)c1C2=O | – | 6 | –
Cc1cc(O)c2c(c1)C(=O)c1c(c(O)c(-c3cccnc3)c(O)c1-c1cccnc1)C2=O | 23.5 | – | –
COc1ccc(-c2ccccc2)cc1NS(=O)(=O)c1cc(Cl)cc(Cl)c1O | – | – | inhibition [4]: Active; inhibition [5]: Active; inhibition [6]: Active; inhibition [7]: Active
Cc1cc(O)c2c(c1)Cc1cc(O)cc(O)c1C2=O | – | 0 | –
COc1cccc(-c2c(O)cc3c(c2O)C(=O)c2c(O)cc(C)cc2C3=O)c1 | 21.2 | – | –
Cc1cc(O)c2c(c1)C(=O)c1cc(O)c(I)c(O)c1C2=O | 7.5 | – | –
Cc1cc(O)c2c(c1)C(=O)c1cc(O)c(Cl)c(O)c1C2=O | 12.6 | – | inhibition at 5 µM [1]: 40 to 80%
Cc1cc(O)c2c(c1)C(=O)c1cc(O)c(CN3CCCCC3)c(O)c1C2=O | – | 6 | –
Cc1cc(O)c2c(c1)C(=O)c1cc(O)cc(O)c1C2=O | – | 0 | –
Cc1cc(O)c2c(c1)C(=O)c1c(Br)c(O)c(Br)c(O)c1C2=O | 2.9 | > 99 | inhibition at 5 µM [1]: 40 to 80%; inhibition [8]: Dose-dependent effect; inhibition [9]: Dose-dependent effect; inhibition [10]: Dose-dependent effect; inhibition [11]: Dose-dependent effect; inhibition [12]: > 99%; inhibition [13]: Dose-dependent effect; inhibition at 10 µM [14]: 100%
Cc1cc(O)c2c(c1)C(=O)c1cc(O)c(-c3cccnc3)c(O)c1C2=O | 21.1 | – | –
Cc1cc(O)c2c(c1)C(=O)c1cc(O)c(CN3CCOCC3)c(O)c1C2=O | – | 10 | –
Cc1cc(O)c2c(c1)C(=O)c1cc(O)c(-c3cnn(C)c3)c(O)c1C2=O | 13.3 | – | inhibition at 5 µM [1]: 40 to 80%; inhibition [13]: Dose-dependent effect
COc1cc2c(c(OC)c1Cl)C(=O)c1c(OC)cc(C)cc1C2=O | – | 0 | –
COc1ccc(-c2c(O)cc3c(c2O)C(=O)c2c(O)cc(C)cc2C3=O)cc1 | 18.8 | – | –
Cc1cc(O)c2c(c1)Cc1c(Cl)c(O)cc(O)c1C2=O | 3.8 | – | inhibition at 5 µM [1]: 40 to 80%
Cc1ccc(-c2c(O)cc3c(c2O)C(=O)c2c(O)cc(C)cc2C3=O)cc1 | – | 0 | –
Cc1cccc(-c2c(O)cc3c(c2O)C(=O)c2c(O)cc(C)cc2C3=O)c1 | 30 | – | –
Cc1cc(O)c2c(c1)C(=O)c1cc(O)c(-c3ccncc3)c(O)c1C2=O | – | 0 | –
Cc1cc(O)c2c(c1)C(=O)c1cc3c(c(O)c1C2=O)CN(c1ccccc1)CO3 | 25.8 | – | –
COc1cc(OC)cc(-c2c(O)cc3c(c2O)C(=O)c2c(O)cc(C)cc2C3=O)c1 | – | 0 | –
